Non-standard residues stand in square brackets, D forms with d. Residues, ends and D or L forms follow the SMILES beside them. *: point of attachment. NH(CH2CH2O)11C2H4NHBiotinyl = O=C(CCCC[C@@H]1SC[C@@H]2NC(=O)N[C@@H]21)NCCOCCOCCOCCOCCOCCOCCOCCOCCOCCOCCOCCN*; Lys(iBu,2-norbornyl) = CC(C)CN(CCCC[C@H](N)C(=O)O)C1CC2CCC1C2; Lys(Me,2-norbornyl) = CN(CCCC[C@H](N)C(=O)O)C1CC2CCC1C2; Nva(5-morpholino) = N[C@@H](CCCN1CCOCC1)C(=O)O; Benzoyl(4-tBu) = CC(C)(C)c1ccc(C(=O)*)cc1; Gly(cBu) = N[C@H](C(=O)O)C1CCC1
Experiments:
[1] = target: T1, CDYL2 (Homo sapiens, UniProt Q8N8U2); assay: TR-FRET competitive displacement assay; assay type: binding
T1 sequence (Q8N8U2 1-75): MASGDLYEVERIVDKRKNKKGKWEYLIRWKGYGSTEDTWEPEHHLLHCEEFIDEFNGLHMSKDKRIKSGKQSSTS

[2] = tested on: mESCs; assay: CellTiter-Glo cell viability assay; assay type: cell-based, mouse; conditions: 48 h, result in words
Procedure, shortened: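 mESCs plated at 5,000 cells/well onto a ten-point 1:2 compound dilution series in mESC medium. 48 h at 37°C, 5% CO2. Lysed with CellTiter-Glo reagent; luminescence read after 15 min at room temperature in dim light.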

[3] = target: T2, CBX8 (Mus musculus, UniProt Q9QXV1); assay: CBX8 GFP reporter assay in mESCs; assay type: cell-based; conditions: 48 h, result in words
T2 sequence (Q9QXV1 1-362): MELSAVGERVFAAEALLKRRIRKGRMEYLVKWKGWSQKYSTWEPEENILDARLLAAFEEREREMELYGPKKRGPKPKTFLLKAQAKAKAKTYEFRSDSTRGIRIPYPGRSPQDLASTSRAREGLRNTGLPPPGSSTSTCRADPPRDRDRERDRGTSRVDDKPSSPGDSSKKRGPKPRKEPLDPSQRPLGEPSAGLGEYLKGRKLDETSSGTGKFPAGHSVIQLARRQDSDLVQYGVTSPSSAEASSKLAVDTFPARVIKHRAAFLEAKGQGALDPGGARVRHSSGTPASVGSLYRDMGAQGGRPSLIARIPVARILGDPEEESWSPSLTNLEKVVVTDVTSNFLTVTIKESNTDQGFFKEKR
Procedure, shortened: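 Mouse ESC reporter line carrying 12xZFHD1, 4xGAL4 and 7xTetO sites upstream of a Puromycin-GFP gene, made by recombinase-mediated cassette exchange. Cells grown feeder-free in high-glucose DMEM with 13.5% FBS and LIF. 2,000 cells/well seeded onto compound in triplicate: 10-point 2-fold series, or for ester analogues 15-point 1.5-fold series with 0.06% DMSO final. 48 h at 37°C. GFP read by flow cytometry on gated live single cells.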

[4] = target: 274 purified Kme readers (Homo sapiens, UniProt Q13185); assay: Protein domain microarray; assay type: binding; conditions: 1 μM, qualitative
274 purified Kme readers (Homo sapiens, UniProt Q13185), sequence (Q13185 1-88): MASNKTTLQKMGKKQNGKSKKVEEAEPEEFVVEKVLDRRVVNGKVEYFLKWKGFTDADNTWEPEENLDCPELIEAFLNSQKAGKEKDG

[5] = target: T3, 274 purified Kme readers (Homo sapiens, UniProt O95931); assay: Protein domain microarray; assay type: binding; conditions: 1 μM, qualitative
T3 sequence (O95931 1-69): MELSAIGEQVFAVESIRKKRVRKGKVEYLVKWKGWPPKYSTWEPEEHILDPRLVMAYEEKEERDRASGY

[6] = target: T4, 274 purified Kme readers (Homo sapiens, UniProt Q14781); assay: Protein domain microarray; assay type: binding; conditions: 1 μM, qualitative
T4 sequence (Q14781 1-70): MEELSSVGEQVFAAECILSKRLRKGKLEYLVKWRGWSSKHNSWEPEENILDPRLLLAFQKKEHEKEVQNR

[7] = target: T5, 274 purified Kme readers (Homo sapiens, UniProt Q9HC52); assay: Protein domain microarray; assay type: binding; conditions: 1 μM, qualitative
T5 sequence (Q9HC52 1-69): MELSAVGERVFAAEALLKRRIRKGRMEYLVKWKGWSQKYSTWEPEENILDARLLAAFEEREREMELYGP

[8] = target: T6, 274 purified Kme readers (Homo sapiens, UniProt O95503); assay: Protein domain microarray; assay type: binding; conditions: 1 μM, qualitative
T6 sequence (O95503 1-69): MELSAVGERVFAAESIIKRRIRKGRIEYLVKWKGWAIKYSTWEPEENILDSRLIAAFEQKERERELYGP

[9] = target: 274 purified Kme readers (Homo sapiens, UniProt P83916); assay: Protein domain microarray; assay type: binding; conditions: 1 μM, qualitative
274 purified Kme readers (Homo sapiens, UniProt P83916), sequence (P83916 1-79): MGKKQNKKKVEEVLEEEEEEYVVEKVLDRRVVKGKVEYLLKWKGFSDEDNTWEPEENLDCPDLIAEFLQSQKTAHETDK

[10] = target: 274 purified Kme readers (Homo sapiens, UniProt P45973); assay: Protein domain microarray; assay type: binding; conditions: 1 μM, qualitative
274 purified Kme readers (Homo sapiens, UniProt P45973), sequence (P45973 1-78): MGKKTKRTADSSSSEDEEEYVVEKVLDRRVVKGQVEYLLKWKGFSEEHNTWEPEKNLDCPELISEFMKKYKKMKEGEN

[11] = target: T7, 274 purified Kme readers (Homo sapiens, UniProt Q8N8U2); assay: Protein domain microarray; assay type: binding; conditions: 1 μM, qualitative
T7 sequence (Q8N8U2 1-67): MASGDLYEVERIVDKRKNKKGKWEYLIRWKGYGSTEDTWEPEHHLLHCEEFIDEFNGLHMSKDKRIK

[12] = target: T8, 274 purified Kme readers (Homo sapiens, UniProt O00257); assay: Protein domain microarray; assay type: binding; conditions: 1 μM, qualitative
T8 sequence (O00257 1-69): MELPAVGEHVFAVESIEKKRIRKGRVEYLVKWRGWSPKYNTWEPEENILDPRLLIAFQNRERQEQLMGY

[13] = target: T9, CBX7 (Mus musculus, UniProt Q8VDS3); assay: CBX7 GFP reporter assay in mESCs; assay type: cell-based; conditions: result in words
T9 sequence (Q8VDS3 1-158): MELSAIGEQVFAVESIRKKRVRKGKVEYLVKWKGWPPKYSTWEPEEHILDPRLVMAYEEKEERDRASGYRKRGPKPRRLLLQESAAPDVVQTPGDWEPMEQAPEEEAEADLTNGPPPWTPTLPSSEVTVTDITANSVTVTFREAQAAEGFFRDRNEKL

[14] = tested on: CBX2, CBX6, and CBX7; assay: ChIP-qPCR at endogenous Polycomb target genes; assay type: cell-based, mouse; conditions: 20 μM, wild-type mESCs (absence of CBX8)

binding to CBX3 on microarray [4]	binding to CBX7 on microarray [5]	binding to CBX2 CD on microarray [6]	binding to CBX8 CD on microarray [7]	binding to CBX6 on microarray [8]	binding to CBX1 on microarray [9]	binding to CBX5 on microarray [10]	binding to the CD of CDYL2 on microarray [11]	binding to CBX4 on microarray [12]	SMILES	IC50 [1] [µM]	cytotoxicity [2]	GFP reactivation / cellular activity in the CBX8 reporter assay [3]	cellular activity in the CBX7 reporter cell line [13]	chromatin binding of CBX2, CBX6, and CBX7 [14]
									COC(=O)[C@H](CO)NC(=O)[C@H](CCCCN(C)C1CC2CCC1C2)NC(=O)[C@H](CCCN1CCOCC1)NC(=O)[C@@H](NC(=O)[C@H](Cc1ccccc1)NC(=O)c1ccc(C(C)(C)C)cc1)C1CCC1 (stereo partly drawn) [Compound 38, Methyl N^6-(bicyclo[2.2.1]heptan-2-yl)-N^2-((S)-2-((S)-2-((S)-2-(4-(tert-butyl)benzamido)-3-phenylpropanamido)-2-cyclobutylacetamido)-5-morpholinopentanoyl)-N^6-methyl-L-lysyl-L-serinate] ({Benzoyl(4-tBu)}-F[Gly(cBu)][Nva(5-morpholino)][Lys(Me,2-norbornyl)]S-OMe)	0.96 ± 0.14	no cytotoxicity up to 100 μM	no cellular activity		
did not display binding	less strongly	bound strongly	bound strongly	less strongly	did not display binding	did not display binding	weakly	less strongly	CC(C)CN(CCCC[C@H](NC(=O)[C@H](CCCN1CCOCC1)NC(=O)[C@@H](NC(=O)[C@H](Cc1ccccc1)NC(=O)c1ccc(C(C)(C)C)cc1)C1CCC1)C(=O)N[C@@H](CO)C(=O)NCCOCCOCCOCCOCCOCCOCCOCCOCCOCCOCCOCCNC(=O)CCCC[C@@H]1SC[C@@H]2NC(=O)N[C@@H]21)C1CC2CCC1C2 (stereo partly drawn) [Compound 39] ({Benzoyl(4-tBu)}-F[Gly(cBu)][Nva(5-morpholino)][Lys(iBu,2-norbornyl)]S-{NH(CH2CH2O)11C2H4NHBiotinyl})					
									COC(=O)[C@H](CO)NC(=O)[C@H](CCCCN(CC(C)C)C1CC2CCC1C2)NC(=O)[C@H](CCCN1CCOCC1)NC(=O)[C@@H](NC(=O)[C@H](Cc1ccccc1)NC(=O)c1ccc(C(C)(C)C)cc1)C1CCC1 (stereo partly drawn) [Compound 34, Methyl N^6-(bicyclo[2.2.1]heptan-2-yl)-N^2-((S)-2-((S)-2-((S)-2-(4-(tert-butyl)benzamido)-3-phenylpropanamido)-2-cyclobutylacetamido)-5-morpholinopentanoyl)-N^6-isobutyl-L-lysyl-L-serinate] ({Benzoyl(4-tBu)}-F[Gly(cBu)][Nva(5-morpholino)][Lys(iBu,2-norbornyl)]S-OMe)	~100			no cellular activity	minimal effects on chromatin binding
